Here are results for 41 molecules from ChEMBL document CHEMBL1134951, “Substituted uracil derivatives as potent inhibitors of poly(ADP-ribose)polymerase-1 (PARP-1)” (Bioorg Med Chem Lett, 2002).

Data set [1] addresses T1, Poly [ADP-ribose] polymerase 1 (Homo sapiens, UniProt P09874). The data set can be described thus: Inhibitory activity against human recombinant PARP-1.
In data set [2] the test system is Rattus norvegicus. The data set can be described thus: Volume at steady state distribution by administering the compound intravenously at a dose of 1 mg/kg in male wistar rat was determined. Format: ADME, organism-based. Further details: dose 1 mg/kg, route intravenous. The note with it: in vivo, iv.
A short description of data set [3]: Clearance was determined by administering the compound intravenously at a dose of 1 mg/kg in male wistar rat. As to conditions: in vivo, iv. Type of data set: ADME, organism-based. Further details: dose 1 mg/kg, route intravenous.
Data set [4] in a line: Half life was determined by administering the compound intravenously at a dose of 1 mg/kg in male wistar rat. Type of data set: ADME, organism-based. The arrangement: dose 1 mg/kg, route intravenous. The note with it: in vivo, iv.
Data set [5] can be described thus: Area under the curve was determined by administering the compound at a dose of 1 mg/kg intravenously in male wistar rat. The arrangement: dose 1 mg/kg, route intravenous. The note with it: in vivo, iv. Type of data set: ADME, organism-based.
Data set [6] is described as follows: Solubility in phosphate buffered saline (1% DMSO) at pH 6.5 (24 hr equilibration). Type of data set: physicochemical. The note with it: buffer.
Data set [7] has as its target T1, Poly [ADP-ribose] polymerase 1. Put plainly: Concentration required to inhibit human recombinant Poly (ADP-ribose) polymerase 1 was determined using dose-response inhibition. In a few lines: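 Purified recombinant human PARP-1 from a baculovirus (Bac-To-Bac) expression system. It ran 10 min at rt and was stopped with ice-cold 10% TCA. Precipitate was filtered, washed with ethanol and dried, then counted by scintillation. Read-out: IC50.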

≈ marks a conversion by molar mass, not a printed value. Where “and” joins values, the source holds several entries; their conditions need not be identical. Equal entries are not always repeated.

T1 sequence (P09874 whole entry): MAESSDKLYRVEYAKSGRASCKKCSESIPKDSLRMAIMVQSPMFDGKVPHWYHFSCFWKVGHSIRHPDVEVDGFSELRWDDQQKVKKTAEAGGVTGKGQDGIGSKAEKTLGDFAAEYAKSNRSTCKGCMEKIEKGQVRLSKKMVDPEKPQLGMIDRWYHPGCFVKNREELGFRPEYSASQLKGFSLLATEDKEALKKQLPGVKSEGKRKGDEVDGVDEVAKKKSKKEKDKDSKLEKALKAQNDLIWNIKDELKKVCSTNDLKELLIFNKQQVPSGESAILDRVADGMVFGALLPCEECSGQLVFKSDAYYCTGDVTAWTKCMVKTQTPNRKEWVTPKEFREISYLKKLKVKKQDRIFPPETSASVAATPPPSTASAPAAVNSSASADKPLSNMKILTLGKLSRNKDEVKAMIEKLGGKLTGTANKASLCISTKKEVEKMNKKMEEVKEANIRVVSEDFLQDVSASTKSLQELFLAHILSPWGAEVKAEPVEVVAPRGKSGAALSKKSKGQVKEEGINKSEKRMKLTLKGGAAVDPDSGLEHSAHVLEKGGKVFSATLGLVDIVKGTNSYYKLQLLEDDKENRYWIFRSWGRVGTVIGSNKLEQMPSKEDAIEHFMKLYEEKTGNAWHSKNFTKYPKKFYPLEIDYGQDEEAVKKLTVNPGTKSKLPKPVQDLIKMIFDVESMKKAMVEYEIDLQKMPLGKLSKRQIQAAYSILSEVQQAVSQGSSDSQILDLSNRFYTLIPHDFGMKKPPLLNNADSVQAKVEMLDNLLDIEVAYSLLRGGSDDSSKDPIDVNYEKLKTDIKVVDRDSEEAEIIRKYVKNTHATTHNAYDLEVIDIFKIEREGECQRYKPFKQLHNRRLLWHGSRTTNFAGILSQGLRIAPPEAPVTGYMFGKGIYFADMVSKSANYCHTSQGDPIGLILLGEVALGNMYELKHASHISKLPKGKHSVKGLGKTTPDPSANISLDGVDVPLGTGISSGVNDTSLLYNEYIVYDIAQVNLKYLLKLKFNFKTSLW

Consider `O=C(CCCCCn1c2c(c(=O)[nH]c1=O)CSCC2)NCC(=O)N1CCN(c2ncccn2)CC1`, for which the IC50 in data set [1] was 250 nM.

For the molecule `O=C(CCn1c2c(c(=O)[nH]c1=O)CCCC2)NCC(=O)c1ccccc1`, the IC50 in data set [1] was 450 nM.

Regarding `O=C(CCn1c2c(c(=O)[nH]c1=O)CCCC2)NCC(=O)N1CCN(c2ncccn2)CC1`, the half-inhibitory concentration (IC50) in data set [1] was 90 nM.

Take `O=C(CCn1c2c(c(=O)[nH]c1=O)CSCC2)NCC(=O)N1CCN(c2ncccn2)CC1`: in data set [2], the distribution volume (Vss) was 0.31 L/kg. Moreover, the clearance in data set [3] was 33.5 mL/min/kg. The same molecule had a half-life in data set [4] of 12 min. This molecule also returned an area under the curve (AUC) in data set [5] of 520 ng·h/mL.

As to `O=C(CCn1c2c(c(=O)[nH]c1=O)CSCC2)NCC(=O)c1cccc(-c2ccccc2)c1`, the 50% inhibitory concentration (IC50) in data set [1] stood at 70 nM.

With `O=C(CCn1c2c(c(=O)[nH]c1=O)CSCC2)NCC(=O)c1ccc(-c2cccnc2)cc1`, in data set [1], the IC50 was determined as 12 nM.

For the molecule `O=C(CCn1c2c(c(=O)[nH]c1=O)CSCC2)NCC(=O)c1ccc(Oc2ccccc2)cc1`, in data set [1], the IC50 turned out to be 30 nM.

As for `O=C(CCn1c2c(c(=O)[nH]c1=O)CSCC2)NCC(=O)c1ccc(-c2cncnc2)cc1`, the 50% inhibitory concentration (IC50) in data set [1] was determined as 25 nM.

For the molecule `O=C(CCn1c2c(c(=O)[nH]c1=O)CSCC2)NCC(=O)N1CCN(c2cccnn2)CC1`, the half-maximal inhibitory concentration (IC50) in data set [1] amounted to 20 nM.

Turning to `O=C(CCn1c2c(c(=O)[nH]c1=O)CSCC2)NCC(=O)N1CCN(c2ncncn2)CC1`, the half-inhibitory concentration (IC50) in data set [1] was 50 nM.

As to `COc1ccc(N2CCN(C(=O)CNC(=O)CCn3c4c(c(=O)[nH]c3=O)CSCC4)CC2)cc1`, the Vss in data set [2] is 1.01 L/kg. This molecule registered a clearance in data set [3] greater than 75 mL/min/kg. Also, in data set [4], the half-life was 12 min. Besides, the AUC in data set [5] amounted to 160 ng·h/mL. The IC50 in data set [1] is 20 nM and 25 nM.

`O=C(CCn1c2c(c(=O)[nH]c1=O)CSCC2)NCC(=O)c1ccc(-c2ccccc2)cc1`: the IC50 in data set [1] is 20 nM.

In turn, `O=C(CCn1c2c(c(=O)[nH]c1=O)CSCC2)NCC(=O)N1CCN(c2cc(C(F)(F)F)ccn2)CC1` displayed a Vss in data set [2] of 0.42 L/kg. The same molecule had a clearance in data set [3] of 36.8 mL/min/kg. In data set [4], the half-life is 18 min. Also, in data set [5], the AUC was determined as 450 ng·h/mL. The IC50 in data set [1] turned out to be 20 nM.

Take `Nc1cccc(-c2ccc(C(=O)CNC(=O)CCn3c4c(c(=O)[nH]c3=O)CSCC4)cc2)c1`: the half-maximal inhibitory concentration (IC50) in data set [1] is 20 nM.

Molecule `O=C(CCn1c2c(c(=O)[nH]c1=O)CSCC2)NCC(=O)c1ccc(-c2cccnn2)cc1` gave a Vss in data set [2] of 0.27 L/kg. Besides, the clearance in data set [3] was 27.3 mL/min/kg. The molecule further had a half-life in data set [4] of 18 min. Also, in data set [5], the AUC was found to be 610 ng·h/mL. The IC50 in data set [1] was determined as 25 nM.

On to `O=C(CCn1c2c(c(=O)[nH]c1=O)CSCC2)NCC(=O)c1ccc(N2CCCC2)cc1`, for which the IC50 in data set [1] is 12 nM.

For the molecule `O=C(CCn1c2c(c(=O)[nH]c1=O)CSCC2)NCC(=O)c1ccc(OC(=O)c2ccccc2)cc1`, the concentration for half-maximal inhibition (IC50) in data set [1] was 30 nM.

Take `O=C(CCn1c2c(c(=O)[nH]c1=O)CSCC2)NCC(=O)c1ccc(OC(F)F)cc1`: in data set [1], the 50% inhibitory concentration (IC50) was 30 nM.

With `O=C(CCn1c2c(c(=O)[nH]c1=O)CSCC2)NCC(=O)N1CCN(c2ccncc2)CC1`, the concentration for half-maximal inhibition (IC50) in data set [1] was found to be 40 nM.

Turning to `O=C(CCn1c2c(c(=O)[nH]c1=O)COCC2)NCC(=O)N1CCN(c2ncccn2)CC1`, the IC50 in data set [1] is 800 nM.

With `CC(CC(=O)NCC(=O)c1ccc2ccccc2c1)n1c2c(c(=O)[nH]c1=O)CCCC2` (stereo not given), the IC50 in data set [1] is greater than 5000 nM.

Consider `CN(CC(=O)c1ccc2ccccc2c1)C(=O)CCn1c2c(c(=O)[nH]c1=O)CCCC2`, for which the IC50 in data set [1] was 400 nM.

With `O=C(CCn1c2c(c(=O)[nH]c1=O)CC=CCC2)NCC(=O)N1CCN(c2ncccn2)CC1`, the IC50 in data set [1] stood at 900 nM.

As for `O=C(CCn1c2c(c(=O)[nH]c1=O)CSCC2)NCC(=O)c1ccc(Cl)cc1`, in data set [1], the IC50 stood at 60 nM.

On to `O=C(Cn1c2c(c(=O)[nH]c1=O)CSCC2)NCCC(=O)N1CCN(c2ncccn2)CC1`, for which, in data set [1], the 50% inhibitory concentration (IC50) stood at 60 nM.

`COc1ccc(-c2ccc(C(=O)CNC(=O)CCn3c4c(c(=O)[nH]c3=O)CSCC4)cc2)cc1`: in data set [1], the concentration for half-maximal inhibition (IC50) was found to be 15 nM.

On to `O=C(CCn1c2c(c(=O)[nH]c1=O)CSCC2)NCC(=O)c1ccc(-c2ccncc2)cc1`, for which, in data set [1], the IC50 is 15 nM.

In the case of `O=C(CCn1c2c(c(=O)[nH]c1=O)CSCC2)NCC(=O)c1ccc(Br)cc1`, the half-inhibitory concentration (IC50) in data set [1] worked out at 15 nM.

Take `O=C(CCn1c2c(c(=O)[nH]c1=O)CCCC2)NCC(=O)N1CCN(c2ccccc2)CC1`: in data set [1], the 50% inhibitory concentration (IC50) came to 200 nM.

On to `O=C(CCn1c2c(c(=O)[nH]c1=O)CSCC2)NCC(=O)c1cccc(Br)c1`, for which the half-inhibitory concentration (IC50) in data set [1] came to 70 nM.

Take `O=C(CCn1c2c(c(=O)[nH]c1=O)CCCCC2)NCC(=O)N1CCN(c2ncccn2)CC1`: the IC50 in data set [1] turned out to be 900 nM.

Regarding `C=CCCc1c(CC=C)c(=O)[nH]c(=O)n1CCC(=O)NCC(=O)N1CCN(c2ncccn2)CC1`, the IC50 in data set [1] is greater than 5000 nM.

As to `O=C(CCn1c2c(c(=O)[nH]c1=O)CSCC2)NCC(=O)N1CCN(c2ccccc2)CC1`, the concentration in solution in data set [6] (Solubility) came to 330 µg/mL (≈ 721 µM). In data set [2], this molecule showed a distribution volume (Vss) of 1.39 L/kg. In data set [3], the clearance is 72.2 mL/min/kg. Further, the half-life in data set [4] was 24 min. Further, the AUC in data set [5] was found to be 230 ng·h/mL. Besides, the half-maximal inhibitory concentration (IC50) in data set [7] worked out at 30 nM.

As for `Nc1cccnc1N1CCN(C(=O)CNC(=O)CCn2c3c(c(=O)[nH]c2=O)CSCC3)CC1`, the IC50 in data set [1] is 70 nM.

`O=C(CCn1c2c(c(=O)[nH]c1=O)CSCC2)NCC(=O)N1CCN(c2ncccc2C(F)(F)F)CC1` had a clearance in data set [3] of 71.7 mL/min/kg. For the same molecule, the exposure (AUC) in data set [5] is 230 ng·h/mL. Further, the IC50 in data set [1] was 40 nM.

Take `O=C(CCn1c2c(c(=O)[nH]c1=O)CCCC2)NCC(=O)c1ccc(Br)cc1`: the IC50 in data set [1] is 80 nM.

In turn, `O=C(CCn1c2c(c(=O)[nH]c1=O)CSCC2)NCC(=O)N1CCN(c2ccccn2)CC1` yielded a volume of distribution (Vss) in data set [2] of 1.19 L/kg. Also, the clearance in data set [3] is 51.8 mL/min/kg. For the same molecule, the half-life in data set [4] is 72 min. In data set [5], this molecule displayed an exposure (AUC) of 320 ng·h/mL. Besides, the IC50 in data set [1] is 35 nM.

In data set [2], `O=C(CCn1c2c(c(=O)[nH]c1=O)CCCC2)NCC(=O)c1ccc2ccccc2c1` displayed a volume of distribution (Vss) of 0.5 L/kg. Besides, in data set [3], the clearance is 28.3 mL/min/kg. For the same molecule, the half-life in data set [4] was 42 min. In addition, the area under the curve (AUC) in data set [5] worked out at 600 ng·h/mL.

As to `O=C(Cn1c2c(c(=O)[nH]c1=O)CSCC2)NCC(=O)N1CCN(c2ncccn2)CC1`, the IC50 in data set [1] came out at 150 nM.

On to `COc1ccc(C(=O)CNC(=O)CCn2c3c(c(=O)[nH]c2=O)CSCC3)cc1`, for which the IC50 in data set [1] was found to be 25 nM.

For the molecule `COc1ccc(C(=O)CNC(=O)CCn2c3c(c(=O)[nH]c2=O)CCCC3)cc1`, the IC50 in data set [1] came out at 300 nM.
